Measured values from PMC5839721 (The Journal of General Physiology, 2018).
Read-outs that look alike come from different tables or passages of the source.

Legend:
human SERT [1] = target: T1, human SERT (Homo sapiens, UniProt P31645); type: cell-based; conditions: for change of rate of peak current recovery with intracellular Na+ concentration: 0 to 140 mM intracellular Na+; for change of rate of peak current recovery with intracellular Na+ concentration / increase of rate of peak current recovery from 0 M to 140 mM intracellular Na+: extracellular Na+ 140 mM; for peak current recovery rate (monoexponential fit): fixed intracellular Na+ 140 mM, K+-free, Fig. 1 G; for dependence of the recovery rates on extracellular Na+ concentration: intracellular Na+ 140 mM, extracellular Na+ 10-140 mM; for kslow of peak current recovery (biexponential fit): after 30 µM substrate, ±SEM
T1 sequence (P31645 whole entry, the tested form may be a part): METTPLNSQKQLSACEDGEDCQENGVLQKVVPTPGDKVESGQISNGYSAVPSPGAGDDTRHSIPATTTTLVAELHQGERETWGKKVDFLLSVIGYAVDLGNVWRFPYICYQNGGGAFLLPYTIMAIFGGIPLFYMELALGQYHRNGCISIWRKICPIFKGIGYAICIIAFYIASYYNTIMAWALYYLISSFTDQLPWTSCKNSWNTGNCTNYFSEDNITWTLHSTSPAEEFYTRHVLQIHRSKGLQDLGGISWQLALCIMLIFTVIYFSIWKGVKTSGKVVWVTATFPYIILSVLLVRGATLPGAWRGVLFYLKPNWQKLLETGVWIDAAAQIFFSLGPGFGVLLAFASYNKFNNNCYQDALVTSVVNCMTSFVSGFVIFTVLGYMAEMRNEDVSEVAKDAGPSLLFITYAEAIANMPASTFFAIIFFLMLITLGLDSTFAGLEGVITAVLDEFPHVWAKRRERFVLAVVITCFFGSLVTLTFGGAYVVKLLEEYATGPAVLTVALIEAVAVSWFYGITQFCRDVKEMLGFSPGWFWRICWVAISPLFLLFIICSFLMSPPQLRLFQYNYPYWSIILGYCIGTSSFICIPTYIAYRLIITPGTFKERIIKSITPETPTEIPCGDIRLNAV
How it was run: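 GFP-tagged human SERT, tetracycline-inducible, in HEK293 cells seeded at low density 24 h before. Whole-cell voltage clamp with superfused pH 7.4 HEPES buffer. Na+ varied, osmolarity kept by NMDG chloride; intracellular Na+ 0–140 mM at 140 mM external. After 30 µM substrate, 10 µM 5-HT-evoked peak recovery fitted to mono- or biexponential rise; rates ±95% CI, kslow ±SEM; n = 4–7.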

human SERT [2] = target: T1, human SERT; test: [3H]MPP+ release; type: cell-based; conditions: 3 µM releaser, 100 µM ouabain; for effect of monensin on efflux of [3H]MPP+: with vs without 10 µM monensin
How it was run: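 HEK293 cells with inducible GFP-tagged human SERT on poly-D-lysine coverslips (24 h) were preloaded with 0.1 µM [3H]MPP+ for 20 min at 37°C. Superfused with K+-free buffer containing 100 µM ouabain for 40 min, then 2-min fractions: three basal, four with 10 µM monensin or ethanol vehicle, five with 3 µM test compound, three with 1% SDS. Release given as percent [3H]MPP+ over time.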

SMILES	change of rate of peak current recovery with intracellular Na+ concentration (human SERT [1])	peak current recovery rate (monoexponential fit) (human SERT [1]) [s⁻¹]	effect of monensin on efflux of [3H]MPP+ (human SERT [2])	increase of rate of peak current recovery from 0 M to 140 mM intracellular Na+ (human SERT [1]) [fold]	dependence of the recovery rates on extracellular Na+ concentration (human SERT [1])	other results
CCN[C@@H](C)Cc1ccc2ccccc2c1 [PAL-1045]	decreased fourfold	0.025 ± 0.001	comparable in the absence and presence of monensin			dissociation rate from SERT (human SERT [1]; slow dissociation from the outward-facing conformation, high Na+): ~0.025 s⁻¹
NCCc1c[nH]c2ccc(O)cc12 [5-HT, 5-hydroxy-tryptamine]		4.012 ± 0.211		~6.7	did not detect any dependence	
CC(N)Cc1ccc(Cl)cc1 (centres unmarked) [p-chloroamphetamine, para-chloroamphetamine]			significantly larger efflux	~10	did not detect any dependence	kslow of peak current recovery (biexponential fit) (human SERT [1]; 10 mM Na+e, 140 mM intracellular Na+): 0.35 ± 0.23 s⁻¹; kslow of peak current recovery (biexponential fit) (human SERT [1]; 70 mM Na+e, 140 mM intracellular Na+): 0.10 ± 0.12 s⁻¹; kslow of peak current recovery (biexponential fit) (human SERT [1]; 70 mM Na+i, 140 mM extracellular Na+): 0.50 ± 0.11 s⁻¹; kslow of peak current recovery (biexponential fit) (human SERT [1]; 140 mM Na+e, 140 mM intracellular Na+): 0.49 ± 0.15 s⁻¹; release of [3H]MPP+ (human SERT [2]; no monensin): substantially larger release of [^3H]MPP^+ than PAL-1045
CC(N)Cc1ccc2ccccc2c1 (centres unmarked) [PAL-287]	did not change with Na^+ concentration					
CNC(C)Cc1ccc2ccccc2c1 (centres unmarked) [PAL-1046]	did not change with Na^+ concentration					
